Test results reported in ChEMBL document CHEMBL1687710, “Heterocyclic compounds that inhibit Rev-RRE function and human immunodeficiency virus type 1 replication” (Antimicrob Agents Chemother, 2008).
Active and inactive are the calls of the source. The calls are words filed in the database; no cut-off is given here.

Key:
[1] = tested on: Human immunodeficiency virus 1; test: Inhibition of HIV1 Rev-radiolabeled Rev response element interaction after 10 mins by electrophoretic mobility shift assay
How it was run: (§1)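 A 234-bp RRE RNA was transcribed with [32P]UTP and T7 polymerase, then refolded (80°C 3 min, slow cooling). RRE (0.5 ng) was incubated with bacterial Rev (38 ng) in HEPES-KOH pH 7.8, 200 mM KCl, 4 mM MgCl2, glycerol with compound (up to 100 μM) on ice for 10 min. Complexes were resolved by PAGE and read by phosphorimager.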

[2] = Cytotoxicity against human MT4 cells after 5 days by MTS assay; type: cell-based; settings: read-out: TC50
How it was run: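 MT-4 T cells were incubated with compound for 5 days. Toxicity was by MTS tetrazolium reduction, with formazan absorbance at 492 nm compared with cells given no compound.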

HeLa = test: Inhibition of HIV1 Rev expressed in human HeLa cells co-expressing firefly luciferase reporter gene assessed as inhibition of firefly luciferase expression after 24 hrs; type: cell-based; settings: Human immunodeficiency virus 1
How it was run: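 HeLa line with an integrated Rev-dependent Renilla luciferase reporter, plus firefly luciferase and HIV-1 IIIB Rev under Tet-Off control. Doxycycline was removed to induce expression alongside compound at various concentrations. Cells were plated at 2 × 10^4/well in triplicate.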

[3] = Inhibition of HIV1 Rev expressed in human HeLa cells co-expressing renilla luciferase reporter gene assessed as inhibition of renilla luciferase expression after 24 hrs; type: cell-based; settings: Human immunodeficiency virus 1, HeLa
How it was run: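 HeLa line with stably integrated Rev-dependent Renilla luciferase reporter (CMV promoter) plus bicistronic firefly luciferase/HIV-1 IIIB rev construct under Tet-Off; doxycycline withdrawn to induce Rev and both luciferases while compound added at various concentrations.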

[4] = Inhibition of HIV1 Rev expressed in african green monkey 5BD.1 cells assessed as inhibition of p24 antigen treated for 16 hrs after washout with medium again readded for 24 hrs by ELISA
[5] = Cytotoxicity against african green monkey 5BD.1 cells after 2 days by MTS assay; type: cell-based; settings: chlorocebus aethiops, read-out: TC50
How it was run: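 5BD.1 cells (COS-derived, Rev-dependent Gag-Pol particle producers; 20,000/well) were given compound at 0.1–30 μM for 16 h, then refreshed with compound for 24 h more. Cells were collected at 40 h for the MTS proliferation assay, with formazan read at 492 nm versus untreated cells. TC50 was by curve fit.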

[6] = tested on: Human immunodeficiency virus 1; test: Inhibition of HIV1 Rev-radiolabeled Rev response element interaction at up to 100 uM after 10 mins by electrophoretic mobility shift assay; how it was run: as §1
[7] = tested on: Human immunodeficiency virus 1; test: Antiviral activity against HIV1 infected in TNFalpha-stimulated human U1 cells assessed as inhibition of Pr55gag synthesis at 5 uM after 24 hrs by Western blotting; type: functional, organism-based
How it was run: (§2)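 U1 cells carrying integrated provirus were induced with TNF-α and given compound (5 or 10 μM). After 24 h, cells were harvested and analysed by Western blot for p24, Pr55gag and Nef using p24- and Nef-specific monoclonal antibodies.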

U1 = test: Cytotoxicity against human U1 cells after 3 days by MTS assay; type: cell-based; settings: u1, 72 h
[8] = tested on: Human immunodeficiency virus 1; test: Antiviral activity against HIV1 infected in TNFalpha-stimulated human U1 cells assessed as inhibition of Nef synthesis at 5 uM after 24 hrs by Western blotting; type: functional, organism-based; how it was run: as §2
[9] = tested on: Human immunodeficiency virus 1; test: Antiviral activity against HIV1 NL4-3 infected in human 293T cells assessed as inhibition of Nef synthesis at 8 uM after 24 hrs by Western blotting
[10] = tested on: Human immunodeficiency virus 1; test: Antiviral activity against HIV1 infected in TNFalpha-stimulated human U1 cells assessed as inhibition of p24 synthesis at 5 uM after 24 hrs by Western blotting; type: functional, organism-based; how it was run: as §2
[11] = tested on: Human immunodeficiency virus 1; test: Antiviral activity against HIV1 NL4-3 infected in human SupT1 cells assessed as inhibition of viral growth at 8 uM after 30 days by p24 ELISA; type: functional, organism-based; settings: SUP-T1
How it was run: (§3)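 SupT1 cells (5 × 10^6) were Polybrene-treated and infected with NL4-3 (50 ng p24 equivalents), then washed. They were cultured in RPMI/10% FCS with compound at fixed levels (0.8 and 8 μM, or 1 and 10 μM) or none. Cultures were split every 3 days with fresh compound-containing medium for 30–31 days. Supernatant p24 was measured by ELISA.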

[12] = Inhibition of HIV1 Rev-Rev response element-mediated p24 antigen production expressed in human HEK 293T cells after 72 hrs; settings: Human immunodeficiency virus 1, HEK-293T
HEK-293T = test: as above; settings: Human immunodeficiency virus 1
[13] = tested on: Human immunodeficiency virus 1; test: Antiviral activity against HIV1 Brazilian isolate 93BR021 infected in PHA-stimulated human PBMC assessed as inhibition of viral replication after 7 days; type: functional, organism-based; settings: Human immunodeficiency virus 1, Brazilian isolate 93BR021, 168 h
How it was run: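 PHA-stimulated (4 μg/ml, 48–72 h) PBMCs pooled from at least two donors, kept in 20 U/ml IL-2, 5 × 10^4 cells/well. Infected with primary isolate 93BR021 (CCR5-tropic, subtype B) at MOI ≈0.1 with nine compound concentrations, triplicate wells, for 7 days. Supernatant reverse transcriptase activity was read, then cell MTS toxicity. EC50 was interpolated between bracketing points.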

[14] = Inhibition of Mason-Pfizer monkey virus […]constitutive transport element-mediated p24 antigen production expressed in human HEK 293T cells after 72 hrs
[15] = tested on: Human immunodeficiency virus 1; test: Antiviral activity against HIV1 NL4-3 infected in human SupT1 cells assessed as inhibition of viral growth at 0.8 uM after 30 days by p24 ELISA; type: functional, organism-based; settings: SUP-T1; how it was run: as §3
[16] = tested on: Human immunodeficiency virus 1; test: Antiviral activity against HIV1 infected in TNFalpha-stimulated human U1 cells assessed as inhibition of viral replication after 72 hrs; type: functional, organism-based; settings: for EC50: Human immunodeficiency virus 1, U1, 72 h
How it was run: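 U1 cells (50,000/ml, RPMI/10% FCS) were induced with 5 ng/ml TNF-α and given compound at the same time over a six-point range from 0 to 11.9 or 25.1 μM, for 3 days. Supernatant reverse transcriptase activity was read. Cell toxicity was by MTS reduction (formazan at 492 nm) relative to untreated cells. Values were interpolated between bracketing points.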

[17] = tested on: Human immunodeficiency virus 1; test: Antiviral activity against HIV1 NL4-3 infected in human 293T cells assessed as inhibition of p24 synthesis at 8 uM after 24 hrs by Western blotting
[18] = tested on: Human immunodeficiency virus 1; test: Antiviral activity against HIV1 infected in TNFalpha-stimulated human U1 cells assessed as inhibition of p24 synthesis at 10 uM after 24 hrs by Western blotting; type: functional, organism-based; how it was run: as §2
[19] = tested on: Human immunodeficiency virus 1; test: Antiviral activity against HIV1 NL4-3 infected in human 293T cells assessed as inhibition of p24 synthesis at 10 uM after 24 hrs by Western blotting
[20] = tested on: Human immunodeficiency virus 1; test: Antiviral activity against HIV1 infected in TNFalpha-stimulated human U1 cells assessed as inhibition of Pr55gag synthesis at 10 uM after 24 hrs by Western blotting; type: functional, organism-based; how it was run: as §2
[21] = tested on: Human immunodeficiency virus 1; test: Antiviral activity against HIV1 NL4-3 infected in human SupT1 cells assessed as inhibition of viral growth at 1 uM after 30 days by p24 ELISA; type: functional, organism-based; settings: SUP-T1; how it was run: as §3
[22] = tested on: Human immunodeficiency virus 1; test: Antiviral activity against HIV1 NL4-3 infected in human 293T cells assessed as inhibition of Nef synthesis at 10 uM after 24 hrs by Western blotting
[23] = tested on: Human immunodeficiency virus 1; test: Antiviral activity against HIV1 NL4-3 infected in human SupT1 cells assessed as inhibition of viral growth at 10 uM after 30 days by p24 ELISA; type: functional, organism-based; settings: SUP-T1; how it was run: as §3
[24] = tested on: Human immunodeficiency virus 1; test: Antiviral activity against HIV1 infected in TNFalpha-stimulated human U1 cells assessed as inhibition of Nef synthesis at 10 uM after 24 hrs by Western blotting; type: functional, organism-based; how it was run: as §2

NC[C@@H]1O[C@H](O[C@H]2[C@@H](O)[C@H](O[C@@H]3[C@@H](O)[C@H](N)C[C@H](N)[C@H]3O[C@H]3O[C@H](CN)[C@@H](O)[C@H](O)[C@H]3N)O[C@@H]2CO)[C@H](N)[C@@H](O)[C@@H]1O
inhibition [1]: Active

CCc1c(C(=O)Nc2ccccc2)c(C)nc2sc(C(N)=O)c(N)c12
CC50 at 120 h [2]: > 100 µM | TC50 (HeLa): 7.91 µM | EC50 [3]: 2.42 µM | EC50 [4]: 3 µM | CC50 at 48 h [5]: > 30 µM

COc1ccc2nc(C(F)(F)F)c(C#N)c(N)c2c1
inhibition [6]: inactive | Activity [7]: Active | Activity (U1): Toxic | Activity [8]: inactive | Activity [9]: inactive | CC50 at 120 h [2]: 28 µM | TC50 (HeLa): 17.2 µM | Activity [10]: Active | Activity [11]: Active | EC50 [3]: 2.24 µM | EC50 [12]: 1.9 µM | inhibition (HEK-293T): Dose-dependent effect | EC50 [13]: 0.63 µM | EC50 [4]: 2.5 µM | EC50 [14]: > 15 µM | Activity [15]: Active | Activity [16]: Dose-dependent effect | EC50 [16]: < 0.25 µM | Activity [17]: Active | CC50 at 48 h [5]: > 30 µM

COc1ccc2cc3c(N)n[nH]c3nc2c1
CC50 at 120 h [2]: 20 µM | TC50 (HeLa): 8.41 µM | EC50 [3]: 0.48 µM | EC50 [4]: 0.9 µM | CC50 at 48 h [5]: > 30 µM

CC(=O)Nc1cccc2n[se]nc12
CC50 at 120 h [2]: > 100 µM | TC50 (HeLa): 51.6 µM | EC50 [3]: 8.99 µM | EC50 [4]: 10 µM | CC50 at 48 h [5]: > 30 µM

CCOC(=O)c1c(N)ncn1-c1ccccc1
CC50 at 120 h [2]: > 100 µM | TC50 (HeLa): 33 µM | EC50 [3]: 11 µM | EC50 [4]: 30 µM | CC50 at 48 h [5]: > 30 µM

CCc1c(C)nc2sc(C(N)=O)c(N)c2c1C
inhibition [6]: inactive | Activity [18]: Active | CC50 at 120 h [2]: 32 µM | Activity [19]: Active | Activity [20]: Active | TC50 (HeLa): > 37.6 µM | Activity [21]: Active | EC50 [3]: 1.07 µM | EC50 [12]: 3.8 µM | inhibition (HEK-293T): Dose-dependent effect | EC50 [13]: 0.29 µM | EC50 [4]: 0.9 µM | EC50 [14]: > 15 µM | Activity [16]: Dose-dependent effect | EC50 [16]: 0.4 µM | Activity [22]: inactive | CC50 at 48 h [5]: > 30 µM | Activity [23]: Active | Activity [24]: inactive

CS(=O)(=O)c1ncc(-c2ccc(Br)cc2)cn1
CC50 at 120 h [2]: 10 µM | TC50 (HeLa): 30.9 µM | EC50 [3]: 7.48 µM | EC50 [4]: 0.2 µM | CC50 at 48 h [5]: > 30 µM

COC(=O)c1c(N)ncn1-c1ccc(C)cc1
CC50 at 120 h [2]: > 100 µM | TC50 (HeLa): > 41.8 µM | EC50 [3]: 11.2 µM | EC50 [4]: 22 µM | CC50 at 48 h [5]: > 30 µM

Cc1ccc(NC(=O)c2sc(Cl)nc2C(F)(F)F)cc1
CC50 at 120 h [2]: 18 µM | TC50 (HeLa): > 39.5 µM | EC50 [3]: 9.73 µM | EC50 [4]: 1.9 µM | CC50 at 48 h [5]: 25 µM

COc1cccc(NC(=O)c2cc(Cl)nnc2Cl)c1
CC50 at 120 h [2]: 50 µM | TC50 (HeLa): 18.5 µM | EC50 [3]: 8 µM | EC50 [4]: 4.9 µM | CC50 at 48 h [5]: > 30 µM

CCC(=C/[C@H](C)C/C=C/C(C)=C/[C@@H](C)C(=O)[C@@H](C)[C@H](O)[C@@H](C)C/C(C)=C/C(=O)O)/C=C/[C@@H]1OC(=O)C=C[C@@H]1C [LEPTOMYCIN B]
TC50 (HeLa): 0.02 µM | EC50 [3]: 0.00822 µM

Fc1ccc(Nc2ncnc3ccccc23)cc1Cl
TC50 (HeLa): > 40.8 µM | EC50 [3]: 8.98 µM | EC50 [4]: 3 µM | CC50 at 48 h [5]: > 30 µM

O=c1c2ccccc2n2nnc3ccc(NCCCN4CCN(CCCNc5ccc6nnn7c8ccccc8c(=O)c5c67)CC4)c1c32 [TEMACRAZINE]
EC50 [16]: 2 µM

Cc1cn([C@H]2C[C@H](N=[N+]=[N-])[C@@H](CO)O2)c(=O)[nH]c1=O [ZIDOVUDINE]
EC50 [13]: 2.47 µM
